Assay [1] addresses T1, 5-hydroxytryptamine receptor 1A (Homo sapiens) (UniProt P08908).
T1 sequence (whole entry): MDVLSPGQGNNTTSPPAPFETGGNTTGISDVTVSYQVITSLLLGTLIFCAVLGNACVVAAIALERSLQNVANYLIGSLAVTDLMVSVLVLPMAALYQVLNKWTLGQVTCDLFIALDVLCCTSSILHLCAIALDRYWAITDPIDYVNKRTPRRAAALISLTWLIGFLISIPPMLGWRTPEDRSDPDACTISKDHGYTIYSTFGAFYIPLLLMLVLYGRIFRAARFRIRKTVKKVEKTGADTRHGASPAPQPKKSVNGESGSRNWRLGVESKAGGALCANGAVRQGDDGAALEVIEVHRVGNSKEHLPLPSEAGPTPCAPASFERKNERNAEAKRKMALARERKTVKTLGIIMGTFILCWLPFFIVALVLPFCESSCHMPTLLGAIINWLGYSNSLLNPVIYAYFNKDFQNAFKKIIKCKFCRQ
Nature of the assay: Mean intrinsic activity was measured for the human 5-hydroxytryptamine 1A receptor; n=3. An outline of the steps:
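[35S]-GTPγS binding in HEK293 cells expressing the human 5-HT1A receptor. Intrinsic activity is the mean of three experiments, each within 0.1 of the mean.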

Assay [2] has as its target T2, 5-hydroxytryptamine receptor 1A (Homo sapiens, UniProt P08908).
T2 sequence (P08908 whole entry): T1 sequence (whole entry)
Nature of the assay: Mean negative logarithim of binding affinity was measured for the human 5-hydroxytryptamine 1A receptor; n>/=3.

The target of assay [3] is Sodium-dependent serotonin transporter (Rattus norvegicus, UniProt P31652). Nature of the assay: Mean negative logarithim of binding affinity was measured for the rat serotonin transporter; n>/=3.
Assay [4] concerns the target Beta-2 adrenergic receptor (Homo sapiens, UniProt P07550). Kind of assay: Binding affinity for human beta-2 adrenergic receptor by displacing [125I]iodocyanopindolol expressed in hamster CHO cells. Format: cell-based.

The record followed here is ChEMBL document CHEMBL1144296, “3,4-Dihydro-2H-benzoxazinones are 5-HT(1A) receptor antagonists with potent 5-HT reuptake inhibitory activity” (Bioorg Med Chem Lett, 2005).

pKi: −log10 of the molar value.

Sodium-dependent serotonin transporter, sequence (P31652 whole entry): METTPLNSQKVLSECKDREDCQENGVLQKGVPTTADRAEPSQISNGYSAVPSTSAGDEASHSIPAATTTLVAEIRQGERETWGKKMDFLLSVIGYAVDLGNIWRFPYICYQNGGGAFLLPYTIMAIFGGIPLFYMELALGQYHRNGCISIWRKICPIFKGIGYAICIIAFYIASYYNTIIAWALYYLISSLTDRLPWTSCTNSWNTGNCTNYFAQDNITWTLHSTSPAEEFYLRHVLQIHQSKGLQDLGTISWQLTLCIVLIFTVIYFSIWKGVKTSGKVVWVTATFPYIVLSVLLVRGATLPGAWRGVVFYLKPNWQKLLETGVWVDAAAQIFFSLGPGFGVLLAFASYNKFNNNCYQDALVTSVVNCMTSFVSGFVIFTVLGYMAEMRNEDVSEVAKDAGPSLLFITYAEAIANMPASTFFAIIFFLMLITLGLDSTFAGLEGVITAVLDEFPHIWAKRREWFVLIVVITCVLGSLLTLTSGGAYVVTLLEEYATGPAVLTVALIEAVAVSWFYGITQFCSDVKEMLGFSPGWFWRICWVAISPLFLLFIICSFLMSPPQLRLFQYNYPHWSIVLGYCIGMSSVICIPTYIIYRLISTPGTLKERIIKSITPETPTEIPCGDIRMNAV
Beta-2 adrenergic receptor, sequence (P07550 whole entry): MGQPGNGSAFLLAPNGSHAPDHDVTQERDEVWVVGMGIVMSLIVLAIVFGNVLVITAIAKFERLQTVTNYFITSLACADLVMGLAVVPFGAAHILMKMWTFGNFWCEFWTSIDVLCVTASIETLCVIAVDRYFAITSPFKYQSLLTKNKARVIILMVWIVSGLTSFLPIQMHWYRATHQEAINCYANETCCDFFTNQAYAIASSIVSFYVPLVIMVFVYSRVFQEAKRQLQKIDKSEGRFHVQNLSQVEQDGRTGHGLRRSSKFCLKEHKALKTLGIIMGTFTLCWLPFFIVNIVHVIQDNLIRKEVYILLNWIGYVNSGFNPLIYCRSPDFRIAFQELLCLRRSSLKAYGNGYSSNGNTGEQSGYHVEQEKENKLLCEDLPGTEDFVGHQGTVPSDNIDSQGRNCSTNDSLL

Broadly, the pKi is the Ki on a negative log10 scale, so that one unit is a factor of ten. High values mean a small Ki, low ones a large Ki. `O=C1COc2ccc(OC3CCN(CCOc4cccc5[nH]ccc45)CC3)cc2N1` gave an IA in assay [1] of 0.2. The pKi is 8.40 in assay [2] and 8.30 in assay [3].

Turning to `CC(COc1ccc2c(c1)NC(=O)CO2)NCC(O)COc1cccc2[nH]ccc12` (stereo in doubt; 1c) [listing 1 of 2 here], the IA in assay [1] was 0.3.

In assay [1], `Cc1ccc2c(OCCN3CCC(Cc4ccc5c(c4)NC(=O)CO5)CC3)cccc2n1` showed an IA of 0.2.

In the case of `CC(COc1ccc2c(c1)NC(=O)CO2)NCC(O)COc1cccc2[nH]ccc12` (stereo in doubt; 1c) [listing 2 of 2 here], in assay [3], the pKi was 7.00.

`CC(COc1ccc2c(c1)NC(=O)CO2)NCC(O)COc1cccc2[nH]ccc12` (stereo in doubt; 1a) [listing 1 of 2 here] showed a pKi in assay [3] of 6.90.

In the case of `O=C1COc2ccc(OC3CCN(CCOc4cccc5ccccc45)CC3)cc2N1`, the IA in assay [1] is 0.4. The pKi was 8.60 in assay [2] and 7.00 in assay [3].

As for `O=C1COc2ccc(OC3CCN(CCOc4ccnc5ccccc45)CC3)cc2N1`, in assay [2], the pKi was 7.00.

Turning to `O=C1COc2ccc(OC3CCN(CCOc4nccc5ccccc45)CC3)cc2N1`, the IA in assay [1] turned out to be 0.8. Further, the pKi was 8.10 in assay [2] and 7.30 in assay [3].

In assay [1], `O=C1COc2ccc(OC3CCN(CCOc4cccc5ncccc45)CC3)cc2N1` yielded an IA of 0.1. In addition, the pKi in assay [2] is 7.90; in assay [3], 7.50.

`O=C1COc2ccc(CC3CCN(CCOc4cccc5ncccc45)CC3)cc2N1` displayed an IA in assay [1] of 0.2. Further, the pKi in assay [2] was 8.90; in assay [3] it was 8.20.

The molecule `CC(COc1ccc2c(c1)NC(=O)CO2)NCC(O)COc1cccc2[nH]ccc12` (stereo in doubt; 1) [listing 1 of 2 here] showed an IA in assay [1] of 0.3.

In assay [1], `O=C1COc2ccc(OCC3CCCN(CCOc4cccc5ncccc45)C3)cc2N1` (stereo not given) yielded an IA of 0.3. Besides, the pKi is 8.80 in assay [2] and 7.10 in assay [3].

As for `O=C1COc2ccc(OCC3CCN(CCOc4cccc5ncccc45)C3)cc2N1` (stereo not given), the IA in assay [1] amounted to 0.3. Further, the pKi in assay [2] was 8.90; in assay [3], 7.30.

In turn, `CC(COc1ccc2c(c1)NC(=O)CO2)NCC(O)COc1cccc2[nH]ccc12` (stereo in doubt; 1) [listing 2 of 2 here] had a pKi in assay [3] of 7.30.

As to `O=C1COc2ccc(OCCNCCCOc3cccc4[nH]ccc34)cc2N1`, the IA in assay [1] was 0.6. In addition, the results for the negative logarithm of the Ki (pKi) in assay [4], in assay [2] and in assay [3] were 6.00, 8.80 and 7.10, respectively.

In turn, `CC(COc1ccc2c(c1)NC(=O)CO2)NCC(O)COc1cccc2[nH]ccc12` (stereo in doubt; 1d) [listing 1 of 2 here] had an IA in assay [1] of 0.2.

With `O=C1COc2ccc(OC3CCN(CCOc4cccc5cccnc45)CC3)cc2N1`, in assay [1], the IA was found to be 0.5. Further, the pKi is 8.20 in assay [2] and 7.40 in assay [3].

`O=C1COc2ccc(CN3CCN(CCOc4cccc5ncccc45)CC3)cc2N1` displayed an IA in assay [1] of 0.2. The negative-log Ki (pKi) was 8.00 in assay [2] and 7.50 in assay [3].

In the case of `N#Cc1cc2c(OCCN3CCC(Oc4ccc5c(c4)NC(=O)CO5)CC3)cccc2[nH]1`, the IA in assay [1] came to 0.3. Moreover, the figures for the pKi in assay [2] and in assay [3] were 8.80 and 8.10, respectively.

In assay [1], `CC(COc1ccc2c(c1)NC(=O)CO2)NCC(O)COc1cccc2[nH]ccc12` (stereo in doubt; 1b) displayed an IA of 0.3.

`CC(COc1ccc2c(c1)NC(=O)CO2)NCC(O)COc1cccc2[nH]ccc12` (stereo in doubt; 1d) [listing 2 of 2 here] gave a pKi in assay [3] of 6.50.

`CC(COc1ccc2c(c1)NC(=O)CO2)NCC(O)COc1cccc2[nH]ccc12` (stereo in doubt; 1a) [listing 2 of 2 here] came in with an IA in assay [1] of 0.4.
